Broadly, the Ki is the dissociation constant of the complex between target and ligand, obtained from inhibition or displacement.

The source of these data is ChEMBL document CHEMBL1122179, “1-(alkylamino)isochromans: hypotensives with peripheral and central activities” (J Med Chem, 1982).

The test system of assay [1] is Rattus norvegicus. The experiment in a line: Pressor effects of intravenous norepinephrine (0.1 ug/kg) was measured in anesthetized rats at 0 min. Type of assay: functional. The method, boiled down: (§1)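 Female Sprague-Dawley rats (200–300 g), anesthetized iv with α-chloralose (40 mg/kg), urethane (40 mg/kg) and pentobarbital (15 mg/kg). Carotid artery catheter for blood pressure and heart rate, jugular vein for drugs. Test agent given at 1.0 mg/kg iv in 0.1 M citric acid (1 mg/mL). Pressor responses to iv norepinephrine 0.1 μg/kg, phenylephrine 2.5 μg/kg and angiotensin I 0.1 μg/kg were taken before and 15, 30, 45 and 60 min after dosing. Mean ± SEM.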

For assay [2], the target named is T1, Adrenergic receptor alpha-2 (Rattus norvegicus, UniProt P22086+P19328+P22909).
T1 sequence (P22086 whole entry): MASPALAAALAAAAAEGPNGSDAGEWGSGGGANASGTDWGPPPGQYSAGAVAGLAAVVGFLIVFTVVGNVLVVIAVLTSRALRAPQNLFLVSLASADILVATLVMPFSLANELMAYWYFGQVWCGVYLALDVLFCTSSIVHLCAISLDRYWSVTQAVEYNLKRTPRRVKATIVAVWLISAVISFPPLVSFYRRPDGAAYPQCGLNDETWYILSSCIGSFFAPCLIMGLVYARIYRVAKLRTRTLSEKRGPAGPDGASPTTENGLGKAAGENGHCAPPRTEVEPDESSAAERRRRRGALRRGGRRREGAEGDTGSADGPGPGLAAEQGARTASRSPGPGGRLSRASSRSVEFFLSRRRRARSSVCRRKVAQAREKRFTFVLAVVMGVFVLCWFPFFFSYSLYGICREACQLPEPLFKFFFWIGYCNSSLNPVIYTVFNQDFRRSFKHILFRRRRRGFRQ
T1 sequence (P19328 whole entry): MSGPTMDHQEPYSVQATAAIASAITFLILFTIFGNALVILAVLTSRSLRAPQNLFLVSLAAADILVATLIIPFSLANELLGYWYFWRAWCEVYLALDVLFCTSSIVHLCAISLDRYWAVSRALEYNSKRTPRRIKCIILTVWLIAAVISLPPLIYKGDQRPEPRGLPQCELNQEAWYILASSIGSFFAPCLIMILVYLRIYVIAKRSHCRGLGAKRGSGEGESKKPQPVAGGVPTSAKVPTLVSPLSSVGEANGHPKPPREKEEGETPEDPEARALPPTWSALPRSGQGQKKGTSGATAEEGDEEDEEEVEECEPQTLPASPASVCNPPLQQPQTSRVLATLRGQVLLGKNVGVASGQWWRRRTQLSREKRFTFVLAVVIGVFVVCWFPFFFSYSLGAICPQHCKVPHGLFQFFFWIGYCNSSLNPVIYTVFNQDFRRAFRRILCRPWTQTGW
T1 sequence (P22909 whole entry): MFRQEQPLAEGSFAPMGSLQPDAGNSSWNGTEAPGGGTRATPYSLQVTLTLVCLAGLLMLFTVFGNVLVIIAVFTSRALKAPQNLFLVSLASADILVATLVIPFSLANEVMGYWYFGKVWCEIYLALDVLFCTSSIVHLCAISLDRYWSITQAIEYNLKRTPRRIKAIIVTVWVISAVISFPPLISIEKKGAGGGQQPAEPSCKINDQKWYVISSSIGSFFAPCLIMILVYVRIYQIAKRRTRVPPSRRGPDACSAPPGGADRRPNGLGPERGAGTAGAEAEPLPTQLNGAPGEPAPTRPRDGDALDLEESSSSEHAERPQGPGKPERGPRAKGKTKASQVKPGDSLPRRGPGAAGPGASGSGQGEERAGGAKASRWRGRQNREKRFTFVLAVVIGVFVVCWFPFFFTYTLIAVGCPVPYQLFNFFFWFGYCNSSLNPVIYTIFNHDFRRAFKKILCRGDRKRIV
As to the kind of experiment: Compound was tested for the inhibition of [3H]clonidine binding Alpha-2 adrenergic receptor of crude rat brain membrane.

Assay [3] has as its system Rattus norvegicus. As to the kind of experiment: Delta BP refers to oral hypotensive activity of compound which is evaluated at 4 hr and 24 hr in restrained, normotensive conscious rats at a dose of 15 mg/kg; -20/-18. It is filed as functional. The method, boiled down:
(§2)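 Female Sprague-Dawley rats, normotensive, restrained in a towel. Blood pressure was read directly via chronic indwelling aortic cannulas exteriorized at the nape, before and 4 and 24 h after an oral dose suspended in carboxymethylcellulose (10 mL/kg). Values from two animals were averaged at each time; a mean change of at least 5 mmHg was taken as significant (p < 0.05).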

Assay [4] deals with Rattus norvegicus. As to the kind of experiment: Mean arterial pressure of compound was measured in anesthetized rats at 60 min. It is filed as functional, Artery. The method, boiled down: as §1
Assay [5] concerns Rattus norvegicus. As to the kind of experiment: Pressor effects of intravenous phenylephrine (2.5 ug/kg) was measured in anesthetized rats at 0 min. It is filed as functional. The method, boiled down:
as §1

Assay [6] relates to Rattus norvegicus. As to the kind of experiment: Mean arterial pressure of compound was measured in anesthetized rats at 0 min. Type of assay: functional, Artery. The method in brief: as §1
Assay [7] concerns Rattus norvegicus. The experiment in a line: Heart rate of compound was measured in anesthetized rats at 60 min. It is filed as functional. The method in brief: as §1
Assay [8] relates to Rattus norvegicus. As to the kind of experiment: Pressor effects of intravenous norepinephrine (0.1 ug/kg) was measured in anesthetized rats at 60 min. Type of assay: functional. The method, boiled down: as §1
The test system of assay [9] is Rattus norvegicus. As to the kind of experiment: Delta BP refers to oral hypotensive activity of compound which is evaluated at 4 hr and 24 hr in restrained, normotensive conscious rats at a dose of 5 mg/kg; -9/-3. It is filed as functional. The method, boiled down:
as §2

As for `COc1cc2c(cc1OC)C(CCN1CCN(c3ccc(F)cc3)CC1)OCC2` (centres undefined), the Pressor response in the assay with Rattus norvegicus [1] is on record as 19 mmHg; in the assay with Rattus norvegicus [5], 48 mmHg; in the assay with Rattus norvegicus [8], 7 mmHg. This molecule displayed a Ki in assay [2] of 0.062 µM. In addition, the values for the Delta blood pressure with Rattus norvegicus [3] and with Rattus norvegicus [9] were -20 mmHg and -9 mmHg, respectively. For the same molecule, the results for the MAP with Rattus norvegicus [4] and in the assay with Rattus norvegicus [6] were 87 mmHg and 105 mmHg, respectively. Further, the HR in the assay on Rattus norvegicus [7] amounted to 426 beats min-1.
